According to ChEMBL document CHEMBL4513216, “Probing the Open Global Health Chemical Diversity Library for Multistage-Active Starting Points for Next-Generation Antimalarials” (ACS Infect Dis, 2020):

Assay: Toxicity liver stage against HepG2, at 10uM
Assay type: cell-based
Design: test concentration 10 uM, cell line HepG2-A16-CD81EGFP
Conditions: human, HepG2-A16-CD81EGFP cells; read-out: INHIBITION
In short: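 Uninfected HepG2-A16-CD81EGFP cells, 3 × 10^3 per well, 1536-well, plated on prespotted compound at 10 μM final, parasite-free screening media added to match infected plates; puromycin 10 μM positive, DMSO 0.5% negative; run in parallel with 48 h PbLuc assay at 37 °C, 5% CO2; viability by CellTiter-Glo luminescence, normalized to controls.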

Row | SMILES | cytotoxicity at 10 µM
1 | O=C(CN1CCN(C(=O)c2ccccc2)CC1)Nc1ncc(Br)cc1Br | 8.63%
2 | O=C(NC[C@H]1COCc2nc3cc(F)ccc3n21)c1cccnc1 | -1.23%
3 | CN1CCC(N2CCC[C@H]2c2nc(-c3cncnc3N)no2)CC1 | -5.33%
4 | Cc1cccc2c1nc1n2[C@@H](CNC(=O)c2cncnc2)COC1 | 1.53%
5 | Cc1nnc(NC(=O)CSCc2cc(=O)n3ccccc3n2)s1 | 1.5%
6 | COc1cc2c(cc1OC)C(=O)C(Sc1nnc(C)o1)C2 (stereo not given) | 0.372%
7 | COc1ccccc1C(=O)N1CCC(Oc2ccc(C#N)cn2)CC1 | 5.54%
8 | Cc1cc(C)c(S(=O)(=O)Nc2c(C)nc(N3CCCC3)nc2C)cc1C | 3.62%
9 | CCOCC1C[C@@H]2OCCN(C(=O)c3ccc[nH]3)[C@H]2C1 (stereo not given in full) | -1.86%
10 | CN1C(=O)CC2(CCN(S(=O)(=O)N(C)C)CC2)c2ccccc21 | 0.688%
11 | O=C(C[C@@H]1COC[C@H]2CN(Cc3ccncc3)C[C@@H]12)N1CCCC1 | -2.3%
12 | CN(C)CCCNC(=O)c1ccccc1NC(=O)c1cc(Cl)ccc1Cl | -17%
13 | COc1cc(C2CC(=O)Nc3c2c(=O)[nH]n3C2CCCC2)ccc1O (stereo not given) | -1.37%
14 | CCC(=O)N1CCN(c2nc(C)nc3c(C)nn(C)c23)CC1 | 12.4%
15 | CC(=O)Nc1ncc(S(=O)(=O)Nc2cccc(C)c2)s1 | 7.63%
16 | N#Cc1cn[nH]c1NCc1cc(Br)ccc1O | -7.29%
17 | Cc1cnc(C(=O)N2CCN(c3ncc4c(n3)CCOC4)CC2)cn1 | 4.91%
18 | CN(C)c1nccc(C2CCN(C3CCCCC3O)CC2)n1 (stereo not given) | 1.98%
19 | O=S1(=O)NC2(CCCN(Cc3ccc(Cl)cc3)C2)COc2ccccc21 (stereo not given) | 15.2%
20 | O=C1Nc2ccccc2CC12CCCN2Cc1ccccn1 (stereo not given) | -17.1%
21 | CC(C)C(NC(=O)c1nc(N2CCOCC2)ncc1Cl)c1cccs1 (stereo not given) | -44.3%
22 | Cc1nc(-c2cccs2)ccc1C(=O)N1CCN(CCO)CC1 | -56%

Row | SMILES | cytotoxicity at 10 µM
23 | CCC(=O)Nc1ccc(F)cc1OC | -26.1%
24 | CC(C)c1noc(C(C)N2CCN(Cc3noc(C4CC4)n3)CC2)n1 (stereo not given) | 3.01%
25 | CC(C(=O)Nc1cccc(F)c1)N(C)CCN1CCOCC1 (stereo not given) | -9.19%
26 | Cc1nn(C)c(C)c1S(=O)(=O)N(CC(N)=O)CC(C)C | 10.5%
27 | CS(=O)(=O)NCCNC(=O)C1(c2ccc(F)cc2)CC1 | 1.93%
28 | O=C(CSc1ccc2c(c1)OCCO2)NS(=O)(=O)c1cc(F)ccc1F | -3.47%
29 | Cc1cc(NC(C)C(=O)N2CCN(c3ncccn3)CC2)ccc1F (stereo not given) | 7.77%
30 | Cc1ccc(OCC(=O)Nc2ncccc2OC(F)F)cc1 | 6.42%
31 | Cc1ccc(C(O)CNC(=O)c2cccnc2O)cc1 (stereo not given) | 11%
32 | Cc1n[nH]c(C2CN(C(=O)c3ccc(Cl)o3)CCO2)n1 (stereo not given) | -5.59%
33 | COCC(C)NC(=O)NCCc1cccc(OC)c1O (stereo not given) | 7.87%
34 | CCN(Cc1cnn(C)c1)S(=O)(=O)N1CCCC1c1ccco1 (stereo not given) | -3.55%
35 | COC(=O)c1cc(C(=O)N2CCc3ccc(F)cc3C2C)ccn1 (stereo not given) | 10.5%
36 | CS(=O)(=O)NC1CCN(C(=O)CCn2cccn2)CC1 | -7.74%
37 | COCCCNS(=O)(=O)c1cc(C)sc1C | -11.6%
38 | CCN(CC)S(=O)(=O)c1ccc(C(F)(F)F)cc1C#N | -13.4%
39 | CC1CCN(C(=O)Cc2ccc(S(=O)(=O)C(F)F)cc2)CC1 | 2.98%
40 | Cc1nnc(CN(C)CC2CCCCC2)o1 | 15.6%
41 | CCNC(=O)NC1CN(Cc2ccncc2Cl)C[C@@H]1OC (stereo not given in full) | 1.85%
42 | O=C(Cn1cc(I)cn1)NCC1CCC1 | 14.5%
43 | CCC(=O)NC1CCCN(Cc2ccc(NC(C)=O)cc2)C1 (stereo not given) | -47.9%
44 | CS(=O)(=O)Cc1nc(CN2CC=C(c3ccccc3)CC2)cs1 | 5.27%

Row | SMILES | cytotoxicity at 10 µM
45 | Cc1cnc(CN2CCC(N(C)Cc3nnc(C4CC4)n3C)C2)cn1 (stereo not given) | -2.31%
46 | c1c(CN2CCOCC2)nc2n1CCN(C1CCOCC1)C2 | 0.997%
47 | NC(=O)C1Cn2ccnc2C2(CCN(C(=O)c3ccncc3)CC2)O1 (stereo not given) | -103%
48 | Cc1nc(CN2Cc3cn(C)nc3C(COCC3CC3)C2)cs1 (stereo not given) | -68.9%
49 | CO[C@@H]1CCN(S(=O)(=O)c2cccs2)[C@H]1Cc1ccccc1 | -78%
50 | CN(C)C(=O)NC1COC2(CCN(Cc3ccco3)CC2)C1 (stereo not given) | -72.4%
51 | CC(=O)N1CCCC2(C1)CN(C(=O)c1ccncc1)CCO2 (stereo not given) | -78.7%
52 | CNC(=O)[C@@]12CCO[C@@H]1CCN(S(=O)(=O)c1cccc(F)c1)C2 | -73.8%
53 | COCCN1CCC12CCN(C(=O)c1ccc3[nH]ccc3c1)C2 (stereo not given) | -82.6%
54 | CC(C)c1nccc([C@@H]2C[C@@H]3CCN(Cc4ccoc4)C[C@H]3O2)n1 | -7.47%
55 | Cn1cc(-c2nnn3c2COC(CNCc2cccnc2)C3)cn1 (stereo not given) | 0.824%
56 | CCOC1COC2(CCN(S(=O)(=O)c3cccc(C)c3)CC2)C1 (stereo not given) | -79.8%
57 | Cc1cccc(N2CCN(CCC(=O)NCc3cccnc3)CC2)c1 | -9.2%
58 | C[C@H](NC(=O)c1cnc(-c2ccccc2)nc1O)C(N)=O | 7.06%
59 | CC(=O)Nc1ccc2nc(-c3nccn3C[C@@H]3CCCO3)ccc2c1 | -8.18%
60 | O=C1CCC(C(=O)N2CCC(Cn3cc(C4CCCC4)nn3)CC2)=NN1 | 5.14%
61 | NC(=O)c1cc2c(nc1Oc1ccccc1CN1CCCCC1)CCC2 | 3.71%
62 | CCCc1ccc2oc(C(=O)N3CCCN(C)CC3)c(C)c2c1 | -8.3%
63 | O=C(CCc1ccccc1)C1CCCN(Cc2cncn2C2CC2)C1 (stereo not given) | -7.12%
64 | CN(C)c1nc(NCCc2cnccn2)ncc1F | 5.56%
65 | Oc1cc(CN2CCC(O)(Cn3ccnc3)CC2)nc2c(Cl)cccc12 | -60.8%
66 | Cc1cc(C)n2nc(C(=O)N3CCCC4(CNC(=O)O4)C3)cc2n1 (stereo not given) | 9.48%

Row | SMILES | cytotoxicity at 10 µM
67 | COc1ncc(-c2ccc(O)cc2)c(OC)n1 | -2.42%
68 | Cc1ccc(CN(Cc2ccccn2)C(=O)C2CCCCCN2C)s1 (stereo not given) | -20.2%
69 | CN(Cc1ccncn1)C(=O)c1cccc(CCC(C)(C)O)c1 | -4.27%
70 | CN(Cc1nc(Cc2cccc(C(F)(F)F)c2)no1)C(C1CC1)C1CC1 | 0.92%
71 | NCC1Cc2cccc(-c3ccc(O)c(F)c3)c2O1 (stereo not given) | -40.2%
72 | CN(Cc1cnc(N)nc1)C(=O)c1coc(COc2ccccc2)n1 | 1.58%
73 | Cc1nc(N(C)C)ncc1C(=O)NCCCn1nccc1C1CC1 | 9.53%
74 | Cc1n[nH]c(C)c1CC(=O)N1CC[C@@](C)(O)[C@@H](Cc2ccccc2)C1 | 5.94%
75 | CCOc1cccc(CN2CCCn3nc(CNS(C)(=O)=O)cc3C2)c1 | -4.01%
76 | COc1cccc2c1OCCCN(c1nc(N)nc3c1CCNC3)C2 | 0.944%
77 | COCC(=O)N1CCCC1c1ccc(C(=O)NCCN2CCCCC2)s1 (stereo not given) | 4.26%
78 | C[C@@H]1CN(CC(C)(C)N2CCOCC2)CC[C@@]1(O)C1CCOCC1 | -1.71%
79 | O=C(c1cccnc1)N1CCC(Oc2cccc(C(F)(F)F)c2)CC1 | 7.19%
80 | Cc1cc(CNCc2c(C)n(CC(C)C)c3ccccc23)[nH]n1 | -1.63%
81 | O=C(NC1CCOCC1)c1cccc(C2CCCNC2)c1 (stereo not given) | 2.58%
82 | Cc1nc(-c2c(-c3ccccc3)ncn2CCCN2CCOCC2)c[nH]1 | -6.76%
83 | Cc1cnn(CC(=O)N2CCC3(CCC(=O)N(CC(C)O)C3)CC2)c1 (stereo not given) | 3.05%
84 | NC(=O)CC1CCN(C(=O)c2cccn2Cc2cccs2)CC1 | -7.19%
85 | Cc1ccc(-c2nc(C(=O)N(C)C3CCN(C)CC3)cs2)c(C)c1 | -7.07%
86 | CN(Cc1ccccc1)CC(O)Cn1cnc2c(Cl)cc(Cl)cc2c1=O (stereo not given) | -2.34%
87 | CCc1nc(CC(=O)N2CCn3c(C)nnc3C2)cs1 | -9.57%
88 | Cc1cc(C)c(CNC(=O)NCC2CCCOC2)c(=O)[nH]1 (stereo not given) | -8.19%

Row | SMILES | cytotoxicity at 10 µM
89 | CC(C(=O)N1CCCN(Cc2ccc(C#N)cc2)CC1)n1cncn1 (stereo not given) | 2.6%
90 | CCn1cnnc1C1CCN(C(=O)c2cnc(C)s2)CC1 | -8.45%
91 | c1cn(-c2ccc(CN3CCOC(Cn4cncn4)C3)cc2)cn1 (stereo not given) | 1.25%
92 | Cc1nn(-c2ccccc2)cc1C(=O)N1CCCC(n2ccnc2C)C1 (stereo not given) | -3.11%
93 | Cc1ncccc1-c1cc2cccnc2n1CCCNC(=O)C(C)(C)C | 12.8%
94 | Cc1ccc(CN(CCN(C)C)Cc2c(C)nc3sccn23)o1 | 3.08%
95 | CCN(C(=O)c1ccc2nnc(C3CCN(C)C3)n2c1)C(C)C (stereo not given) | -112%
96 | c1cncc(CN2CCN3C[C@H](Oc4cncnc4)C[C@H]3C2)c1 | -100%
97 | O=C(C1=CCCCC1)N1CCO[C@H]2[C@H](Oc3ccccn3)CC[C@@H]21 | 5.08%
98 | Cc1cccc(CN2CCCC3(CCN(CC(=O)N(C)C)C3=O)C2)n1 (stereo not given) | -119%
99 | O=C(N[C@H]1CN(Cc2cccs2)[C@@H]2CCCO[C@H]12)c1cccnc1 | -5.24%
100 | COC(=O)CN1CC2(CCNCC2)COc2ccccc2S1(=O)=O | -11.7%
101 | Cc1ccc(CN2CCc3onc(COc4cccnc4)c3C2)s1 | 5.98%
102 | Cc1nnc([C@]23COC[C@H]2CN(Cc2cccs2)C3)o1 | -3.34%
103 | Cc1cccc(CN2CCc3nnc(CO)n3CC2)n1 | 6.41%
104 | c1ccc(NCc2cnc3n2CCN(CC2CCOC2)CC3)nc1 (stereo not given) | -76.5%
105 | O=C(NC1CC2(CCN(CCO)CC2)c2ccccc21)c1ccsc1 (stereo not given) | -14.2%
106 | O=C(c1ccncc1)N1CCc2ncnc(C3CC3)c2CC1 | -75.6%
107 | O=C(NCc1ccco1)[C@@]12CCO[C@@H]1CCN(c1ncccn1)C2 | 0.864%
108 | Cc1ccc(N2CCN(CC3CC3)C3(CCN(C(C)C)CC3)C2=O)cn1 | 16%
109 | O=C(O)c1cnc2c(Br)cccc2c1O | 15.5%
110 | N#Cc1ccccc1C(=O)N1C[C@@H]2CC[C@H]1CN(Cc1ccccc1)C2 | 1.43%
